Drawing on PubChem BioAssay AID463073 (The Scripps Research Institute Molecular Screening Center, 2010), this text covers inhibition for 10 compounds.

Each structure is given as a SMILES string. Hit rate of the full screen: of about 2,000 compounds, about 10 (0.5%) were called active. This is one part of a sample in which actives are shown more often than they occur.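 The calls were made as follows: active = inhibition above 30%; inactive = the rest.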

Protein-arginine deiminase type-4 (Homo sapiens), sequence (Q9UM07 whole entry, looked up): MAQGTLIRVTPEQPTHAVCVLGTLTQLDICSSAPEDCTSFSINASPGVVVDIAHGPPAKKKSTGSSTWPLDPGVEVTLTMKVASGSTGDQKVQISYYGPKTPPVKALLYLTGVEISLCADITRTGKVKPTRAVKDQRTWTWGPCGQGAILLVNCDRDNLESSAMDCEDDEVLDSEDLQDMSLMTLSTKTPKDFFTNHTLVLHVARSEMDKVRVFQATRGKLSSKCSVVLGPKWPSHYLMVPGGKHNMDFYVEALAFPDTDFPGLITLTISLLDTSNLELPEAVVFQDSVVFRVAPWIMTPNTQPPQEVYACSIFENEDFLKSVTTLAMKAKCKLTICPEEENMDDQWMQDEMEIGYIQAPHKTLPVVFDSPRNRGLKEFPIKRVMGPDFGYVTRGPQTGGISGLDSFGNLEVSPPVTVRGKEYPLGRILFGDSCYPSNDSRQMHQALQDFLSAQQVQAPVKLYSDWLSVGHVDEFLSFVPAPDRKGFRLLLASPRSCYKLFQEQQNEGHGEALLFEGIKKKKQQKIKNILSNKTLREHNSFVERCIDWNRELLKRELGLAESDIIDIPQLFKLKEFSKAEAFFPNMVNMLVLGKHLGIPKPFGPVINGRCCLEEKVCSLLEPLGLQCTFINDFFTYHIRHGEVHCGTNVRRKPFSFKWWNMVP

This experiment addresses Protein-arginine deiminase type-4 (Homo sapiens) (UniProt Q9UM07). The experiment in a line: blockers of protein arginine deiminase 4 – biochemical, fluorescence polarization, primary screen (AID 463073).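 Also: 0% = PAD4 with DMSO and 100% = wells lacking PAD4.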 The conditions noted are these: recombinant PAD4, RFA probe fluorescence polarization; at 5 µM; stronger effect = higher value. The procedure, abridged:
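system = recombinant PAD4 | amount = PAD4 at 2 µM in dispensed buffer, before additions | incubation = 30 min 25 °C preincubation, 5 h 37 °C labeling | measured by = FP, ex 525 nm, em 598 nm | replication = single well per compound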
Broadly, the inhibition is the drop in the measured response relative to a control, in per cent. With `COc1ccc(Cc2nccc3cc(OC)c(OC)cc23)cc1OC`, the inhibition is 74.4% (active). On to `CN1C2CCC1CC(OC(=O)CCN1CCCC1)C2` (stereo not given), for which the inhibition was 0.67% (inactive).

With `O=C1C(=O)c2ccccc2-c2ccccc21`, the inhibition was 94.3% (active). Regarding `C[C@]12CCC(=O)C=C1CC[C@@H]1[C@@H]2C(=O)C[C@]2(C)C(=O)CC[C@@H]12`, the inhibition is 3.91% (inactive).

On to `O=Cc1cn(Cc2ccc(F)cc2)c2ccccc12`, for which the inhibition was 0.18% (inactive). As for `CC(C)[C@@]1(NC(=O)[C@@H]2C[C@@H]3c4cccc5[nH]cc(c45)C[C@H]3N(C)C2)O[C@@]2(O)[C@@H]3CCCN3C(=O)[C@H](Cc3ccccc3)N2C1=O`, the inhibition is 4.69% (inactive).

Consider `C[C@H]1CCCC(=O)CCC/C=C/c2cc(O)cc(O)c2C(=O)O1`, for which the inhibition was 0.58% (inactive). The same measure for `CC1CCC[C@H](O)CCCCCc2cc(O)cc(O)c2C(=O)O1` (stereo not given in full): 2.98% (inactive); for `O=C1C=Cc2ccccc2C1=O`: 6.7% (inactive).

As for `C[C@H]1CC[C@@]2(C)[C@@H](CC[C@@H]3[C@@H]2CC[C@]2(C)[C@@H](O)CC[C@@H]32)C1`, the inhibition is 5.74% (inactive).
